Test results taken from ChEMBL document CHEMBL1806486, “Discovery and evaluation of 3-phenyl-1H-5-pyrazolylamine-based derivatives as potent, selective and efficacious inhibitors of FMS-like tyrosine kinase-3 (FLT3)” (Bioorg Med Chem, 2011).

Legend:
[1] = target: Vascular endothelial growth factor receptor 2 (Homo sapiens, UniProt P35968); experiment: Inhibition of recombinant GST-tagged VEGFR2 expressed in Sf9 insect cells after 120 mins by Kinase-Glo assay; assay type: cell-based
[2] = Half life in Sprague-Dawley rat at 5 mg/kg, iv; assay type: ADME, organism-based; design: dose 5 mg/kg, route intravenous; settings: in vivo
Mus musculus [3] = experiment: Toxicity in athymic nu/nu nude mouse assessed as lethality at 50 mg/kg, iv for continuous 5 days; assay type: organism-based; design: dose 50 mg/kg, route intravenous; settings: in vivo, 120 h
[4] = target: T1, Receptor-type tyrosine-protein kinase FLT3 (Homo sapiens, UniProt P36888); experiment: Inhibition of GST-tagged FLT3 expressing wild type kinase domain expressed in Sf9 insect cells after 4 hrs by Kinase-Glo assay
T1 sequence (P36888 whole entry): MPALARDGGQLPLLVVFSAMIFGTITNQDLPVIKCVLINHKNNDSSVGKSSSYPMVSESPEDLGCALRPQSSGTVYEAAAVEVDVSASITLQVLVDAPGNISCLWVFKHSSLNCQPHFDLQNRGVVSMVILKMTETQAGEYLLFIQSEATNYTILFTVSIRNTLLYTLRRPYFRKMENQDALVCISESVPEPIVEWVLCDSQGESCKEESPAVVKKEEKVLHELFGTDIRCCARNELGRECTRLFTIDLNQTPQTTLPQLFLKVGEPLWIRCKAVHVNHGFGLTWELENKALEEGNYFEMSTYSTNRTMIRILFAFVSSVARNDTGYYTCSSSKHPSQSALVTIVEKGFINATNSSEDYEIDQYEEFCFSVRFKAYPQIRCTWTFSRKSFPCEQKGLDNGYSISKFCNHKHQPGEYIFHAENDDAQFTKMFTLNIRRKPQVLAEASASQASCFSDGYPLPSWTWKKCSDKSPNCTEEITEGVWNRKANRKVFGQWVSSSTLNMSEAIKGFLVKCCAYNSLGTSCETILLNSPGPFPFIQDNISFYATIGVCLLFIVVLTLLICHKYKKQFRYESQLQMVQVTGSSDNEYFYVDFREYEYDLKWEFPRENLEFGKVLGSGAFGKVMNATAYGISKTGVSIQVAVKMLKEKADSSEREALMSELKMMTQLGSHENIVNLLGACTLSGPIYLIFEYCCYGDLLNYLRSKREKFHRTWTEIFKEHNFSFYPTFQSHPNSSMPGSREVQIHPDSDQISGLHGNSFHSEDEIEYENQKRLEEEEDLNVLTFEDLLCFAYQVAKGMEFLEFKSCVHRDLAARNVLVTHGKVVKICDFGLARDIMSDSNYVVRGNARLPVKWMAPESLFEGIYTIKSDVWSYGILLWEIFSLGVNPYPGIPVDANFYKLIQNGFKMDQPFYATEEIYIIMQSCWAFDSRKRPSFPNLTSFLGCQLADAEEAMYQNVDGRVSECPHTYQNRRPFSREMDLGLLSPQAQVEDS

Aurora kinase A = target: T2, Aurora kinase A (Homo sapiens, UniProt O14965); experiment: Inhibition of recombinant GST-tagged Aurora A expressed in Sf9 insect cells after 90 mins by Kinase-Glo assay
T2 sequence (O14965 whole entry): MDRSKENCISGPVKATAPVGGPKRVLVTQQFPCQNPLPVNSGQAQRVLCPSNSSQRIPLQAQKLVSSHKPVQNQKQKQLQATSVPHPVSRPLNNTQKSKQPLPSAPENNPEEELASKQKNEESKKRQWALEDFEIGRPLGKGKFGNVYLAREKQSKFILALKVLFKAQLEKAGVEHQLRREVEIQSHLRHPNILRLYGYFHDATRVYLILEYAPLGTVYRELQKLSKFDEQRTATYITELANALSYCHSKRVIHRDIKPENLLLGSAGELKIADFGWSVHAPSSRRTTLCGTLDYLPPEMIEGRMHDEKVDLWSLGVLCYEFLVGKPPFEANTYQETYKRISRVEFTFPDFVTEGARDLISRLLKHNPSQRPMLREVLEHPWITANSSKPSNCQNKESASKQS
Summary of the method: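 GST-Aurora A kinase domain (S123–S401, 150 ng) from Sf9 cells. Buffer was 50 mM Tris-HCl pH 7.4 with 10 mM NaCl, 10 mM MgCl2, 0.01% BSA and 1 mM DTT. Kinase-Glo Plus was added for 20 min at 25 °C before the luminescence read.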

[5] = Volume of distribution at steady state in Sprague-Dawley rat at 5 mg/kg, iv; assay type: ADME, organism-based; design: dose 5 mg/kg, route intravenous; settings: in vivo, read-out: Vdss
[6] = target: Vascular endothelial growth factor receptor 1 (Homo sapiens, UniProt P17948); experiment: Inhibition of recombinant GST-tagged VEGFR1 expressed in Sf9 insect cells after 120 mins by Kinase-Glo assay
Summary of the method: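 GST-VEGFR1 (R781–I1338) or GST-VEGFR2 (V789–V1356) kinase domain, 50–100 ng, from Sf9 cells. Read-out was Kinase-Glo Plus luminescence.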

Mus musculus [7] = experiment: Toxicity in normal mouse assessed as reduction of body weight at 50 mg/kg, iv for continuous 5 days; settings: in vivo, 120 h
[8] = Clearance in Sprague-Dawley rat at 5 mg/kg, iv; assay type: ADME, organism-based; design: dose 5 mg/kg, route intravenous; settings: in vivo
MOLM-13 = experiment: Antiproliferation activity against human MOLM13 cells expressing FLT3 mutation assessed as cell viability after 72 hrs by MTS method; assay type: functional; settings: MOLM-13, 72 h
[9] = AUC (0 to infinity) in Sprague-Dawley rat at 5 mg/kg, iv; assay type: ADME, organism-based; design: time infinity, dose 5 mg/kg, route intravenous; settings: plasma
MOLT-4 = experiment: Antiproliferation activity against human MOLT4 after 72 hrs by MTS method; assay type: functional; settings: MOLT-4, 72 h
MV4-11 = experiment: Antiproliferation activity against FLT3/ITD harboring human MV4-11 cells after 72 hrs by MTS method; assay type: functional; settings: MV4-11, 72 h
K562 = experiment: Antiproliferation activity against human K562 cells expressing wild type BCR/ABL after 72 hrs by MTS method; assay type: functional; settings: K562, 72 h
[10] = Antiproliferation activity against human RS4:11 cells expressing wild type FLT3 after 72 hrs by MTS method; assay type: functional; settings: RS4-11, 72 h
[11] = target: Receptor-type tyrosine-protein kinase FLT3 (Homo sapiens) (UniProt P36888); experiment: Inhibition of GST-tagged FLT3 expressing wild type kinase domain expressed in Sf9 insect cells at 1 uM after 4 hrs by Kinase-Glo assay

Chain of Vascular endothelial growth factor receptor 1 (P17948 whole entry, the tested form may be a part): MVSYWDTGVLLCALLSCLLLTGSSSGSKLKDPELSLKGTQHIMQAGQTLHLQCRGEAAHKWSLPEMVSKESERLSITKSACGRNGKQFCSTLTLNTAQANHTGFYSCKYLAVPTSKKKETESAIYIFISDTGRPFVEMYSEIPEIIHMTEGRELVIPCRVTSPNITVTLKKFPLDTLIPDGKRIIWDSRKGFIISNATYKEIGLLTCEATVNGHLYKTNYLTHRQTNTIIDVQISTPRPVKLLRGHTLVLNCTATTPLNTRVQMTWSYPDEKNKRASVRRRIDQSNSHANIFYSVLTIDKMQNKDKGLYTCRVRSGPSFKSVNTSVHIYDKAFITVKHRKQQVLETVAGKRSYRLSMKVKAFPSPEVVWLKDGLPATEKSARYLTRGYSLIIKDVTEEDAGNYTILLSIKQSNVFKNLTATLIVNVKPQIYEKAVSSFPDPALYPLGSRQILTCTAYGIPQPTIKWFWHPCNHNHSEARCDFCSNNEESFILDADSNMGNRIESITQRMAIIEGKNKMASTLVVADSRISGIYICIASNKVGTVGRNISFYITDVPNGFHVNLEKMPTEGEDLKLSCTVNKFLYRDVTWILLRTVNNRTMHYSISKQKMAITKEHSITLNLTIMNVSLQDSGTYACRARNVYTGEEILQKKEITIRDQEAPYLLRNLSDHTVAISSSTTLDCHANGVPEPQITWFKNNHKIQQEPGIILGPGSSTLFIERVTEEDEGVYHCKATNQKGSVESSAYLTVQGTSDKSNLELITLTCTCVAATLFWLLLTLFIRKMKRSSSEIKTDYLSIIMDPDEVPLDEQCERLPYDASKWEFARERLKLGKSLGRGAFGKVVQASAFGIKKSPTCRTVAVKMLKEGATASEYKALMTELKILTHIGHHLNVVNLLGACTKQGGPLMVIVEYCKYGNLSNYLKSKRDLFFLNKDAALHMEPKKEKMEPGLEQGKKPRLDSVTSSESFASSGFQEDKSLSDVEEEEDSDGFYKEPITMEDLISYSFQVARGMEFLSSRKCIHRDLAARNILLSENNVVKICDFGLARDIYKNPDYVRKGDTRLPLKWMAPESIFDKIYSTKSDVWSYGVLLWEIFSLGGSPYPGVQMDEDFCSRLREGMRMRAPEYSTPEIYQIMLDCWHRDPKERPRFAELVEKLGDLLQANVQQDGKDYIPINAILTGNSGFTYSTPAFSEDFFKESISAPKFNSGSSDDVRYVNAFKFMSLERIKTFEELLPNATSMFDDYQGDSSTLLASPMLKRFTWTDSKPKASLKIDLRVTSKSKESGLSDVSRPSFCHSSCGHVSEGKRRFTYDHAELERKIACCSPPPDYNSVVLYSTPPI
Chain of Vascular endothelial growth factor receptor 2 (P35968 whole entry): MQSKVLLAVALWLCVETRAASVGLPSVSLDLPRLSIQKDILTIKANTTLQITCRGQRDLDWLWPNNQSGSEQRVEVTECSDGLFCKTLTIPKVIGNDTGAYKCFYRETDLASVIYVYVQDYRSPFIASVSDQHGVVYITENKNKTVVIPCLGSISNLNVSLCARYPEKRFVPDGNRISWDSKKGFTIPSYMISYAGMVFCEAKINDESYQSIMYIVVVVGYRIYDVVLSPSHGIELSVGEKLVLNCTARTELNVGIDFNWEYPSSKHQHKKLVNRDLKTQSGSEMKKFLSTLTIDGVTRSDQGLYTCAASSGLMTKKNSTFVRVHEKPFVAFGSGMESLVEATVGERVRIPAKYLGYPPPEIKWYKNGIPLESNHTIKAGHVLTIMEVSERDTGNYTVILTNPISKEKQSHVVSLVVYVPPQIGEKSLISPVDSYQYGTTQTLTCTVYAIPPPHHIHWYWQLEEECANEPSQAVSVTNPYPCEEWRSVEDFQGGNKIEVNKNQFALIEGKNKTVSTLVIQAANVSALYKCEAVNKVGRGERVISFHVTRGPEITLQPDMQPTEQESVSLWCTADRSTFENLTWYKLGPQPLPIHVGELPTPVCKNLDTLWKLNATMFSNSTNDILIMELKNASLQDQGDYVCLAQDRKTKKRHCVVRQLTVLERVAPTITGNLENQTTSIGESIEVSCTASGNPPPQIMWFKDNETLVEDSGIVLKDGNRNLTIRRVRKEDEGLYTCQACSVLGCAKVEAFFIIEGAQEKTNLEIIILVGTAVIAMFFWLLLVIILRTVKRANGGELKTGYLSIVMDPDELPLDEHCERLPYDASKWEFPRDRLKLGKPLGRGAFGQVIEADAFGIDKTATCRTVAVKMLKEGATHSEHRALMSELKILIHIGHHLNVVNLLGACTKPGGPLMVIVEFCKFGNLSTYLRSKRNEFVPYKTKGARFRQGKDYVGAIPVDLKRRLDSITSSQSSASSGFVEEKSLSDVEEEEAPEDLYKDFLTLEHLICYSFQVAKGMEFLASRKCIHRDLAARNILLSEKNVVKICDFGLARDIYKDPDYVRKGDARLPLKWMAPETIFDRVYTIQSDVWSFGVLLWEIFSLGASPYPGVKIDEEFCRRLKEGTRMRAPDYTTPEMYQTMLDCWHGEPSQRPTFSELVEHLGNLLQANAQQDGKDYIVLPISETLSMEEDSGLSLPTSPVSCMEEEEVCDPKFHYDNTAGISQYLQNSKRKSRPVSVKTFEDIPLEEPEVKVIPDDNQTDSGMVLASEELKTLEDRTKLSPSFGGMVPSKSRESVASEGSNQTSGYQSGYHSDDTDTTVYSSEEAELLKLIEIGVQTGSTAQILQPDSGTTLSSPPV

Row | Compound | IC50 [1] [µM] | IC50 [4] [µM] | IC50 (Aurora kinase A) [µM] | IC50 [6] [µM] | GI50 (MOLM-13) [µM] | further results
1 | O=C(Nc1cc(-c2cccc(NS(=O)(=O)c3ccccc3)c2)n[nH]1)c1ccc(OCCN2CCCC2)cc1 | 0.2 | 0.007 | 1.17 | 0.27 | 0.025 | half-life [2]: 9.9 h; Activity (Mus musculus [3]): Toxic; Vd [5]: 10.7 L/kg; Activity (Mus musculus [7]): Toxic; clearance [8]: 22.3 mL/min/kg; AUC(0-inf) [9]: 3940 ng·h/mL
2 | CNC(=O)c1cc(Oc2ccc(NC(=O)Nc3ccc(Cl)c(C(F)(F)F)c3)cc2)ccn1 [SORAFENIB] | – | – | – | – | – | GI50 (MOLT-4): 9 µM; GI50 (MV4-11): 0.03 µM; GI50 (K562): 6.2 µM; GI50 [10]: 9.4 µM
3 | CC(C)S(=O)(=O)Nc1cccc(-c2cc(NC(=O)c3ccc(N4CCN(C)CC4)cc3)[nH]n2)c1 | > 1 | 0.16 | > 1 | > 1 | 0.044 | –
4 | CN1CCN(c2ccc(C(=O)Nc3cc(-c4cccc(NC(=O)Nc5ccccc5)c4)n[nH]3)cc2)CC1 | – | 0.02 | – | – | 0.15 | –
5 | O=C(Nc1cc(-c2cccc(NS(=O)(=O)c3ccccc3)c2)n[nH]1)c1ccc(N2CCOCC2)cc1 | 0.45 | 0.029 | 0.39 | > 1 | 0.1 | –
6 | CN1CCN(c2cccc(C(=O)Nc3cc(-c4cccc(NS(=O)(=O)c5ccccc5)c4)n[nH]3)c2)CC1 | 0.41 | 0.065 | 0.85 | > 1 | 0.19 | –
7 | O=C(O)c1ccc(C(=O)Nc2cc(-c3cccc(NS(=O)(=O)c4ccccc4)c3)n[nH]2)cc1 | – | – | – | – | – | inhibition [11]: 61%
8 | Cc1cccc(S(=O)(=O)Nc2cccc(-c3cc(Nc4cc(N5CCN(C)CC5)nc(C)n4)[nH]n3)c2)c1 | > 1 | 0.12 | > 1 | > 1 | 0.078 | –
9 | O=C(Nc1cc(-c2cccc(NS(=O)(=O)c3ccccc3)c2)n[nH]1)c1ccc(C(F)(F)F)cc1 | – | > 1 | – | – | – | –
10 | CCCS(=O)(=O)Nc1cccc(-c2cc(NC(=O)c3ccc(N4CCN(C)CC4)cc3)[nH]n2)c1 | 2.72 | 0.1 | 1.64 | 2.61 | 0.056 | –
11 | O=C(O)c1cccc(C(=O)Nc2cc(-c3cccc(NS(=O)(=O)c4ccccc4)c3)n[nH]2)c1 | – | – | – | – | – | inhibition [11]: 56%
12 | Cc1nc(NCCN2CCOCC2)cc(Nc2cc(-c3cccc(NS(=O)(=O)c4ccccc4)c3)n[nH]2)n1 | > 1 | 0.06 | > 1 | > 1000 | 0.46 | –
13 | O=C(Nc1cc(-c2cccc(NS(=O)(=O)c3ccccc3)c2)n[nH]1)c1cccc(N2CCOCC2)c1 | > 1 | > 1 | > 1 | > 1 | 0.26 | –
14 | O=C(Nc1cc(-c2cccc(NS(=O)(=O)c3ccccc3)c2)n[nH]1)c1ccccc1 | – | – | – | – | – | inhibition [11]: 54%
15 | COc1ccc(S(=O)(=O)Nc2cccc(-c3cc(NC(=O)c4ccc(N5CCN(C)CC5)cc4)[nH]n3)c2)cc1 | 0.16 | 0.09 | > 1 | 0.42 | 0.05 | –
16 | O=C(Nc1cc(-c2cccc(NS(=O)(=O)c3ccccc3)c2)n[nH]1)c1cccc(C(F)(F)F)c1 | – | > 1 | – | – | – | –
17 | CN1CCN(c2ccc(C(=O)Nc3cc(-c4cccc(NS(=O)(=O)c5cccc(Cl)c5)c4)n[nH]3)cc2)CC1 | 0.25 | 0.008 | 1.71 | 0.04 | 0.039 | –
18 | CCCCS(=O)(=O)Nc1cccc(-c2cc(Nc3cc(N4CCN(C)CC4)nc(C)n3)[nH]n2)c1 | > 1 | 0.11 | > 1 | > 1 | 0.16 | –
19 | CN1CCN(c2ccc(C(=O)Nc3cc(-c4ccc(NS(=O)(=O)c5ccccc5)cc4)n[nH]3)cc2)CC1 | – | 0.59 | – | – | 0.05 | –
20 | CCS(=O)(=O)Nc1cccc(-c2cc(NC(=O)c3ccc(N4CCN(C)CC4)cc3)[nH]n2)c1 | > 1 | 0.36 | > 1 | > 1 | 0.033 | –
21 | CN1CCN(c2ccc(C(=O)Nc3cc(-c4cccc(N)c4)n[nH]3)cc2)CC1 | – | 0.014 | – | – | 0.077 | –
22 | CN1CCN(c2ccc(C(=O)Nc3cc(-c4cccc(NS(=O)(=O)c5ccc(Cl)cc5)c4)n[nH]3)cc2)CC1 | > 1 | 0.12 | 4.99 | 0.57 | 0.074 | –
23 | Cc1nc(Nc2cc(-c3cccc(NS(=O)(=O)c4ccccc4)c3)n[nH]2)cc(N2CCN(CCO)CC2)n1 | 0.14 | 0.05 | 0.17 | > 1 | 0.024 | –
24 | CN1CCN(c2ccc(C(=O)Nc3cc(-c4cccc(NC(=O)c5ccccc5)c4)n[nH]3)cc2)CC1 | – | 0.27 | – | – | 0.21 | –
